Activity calls are given as the source filed them. No cut-off for these calls is given here.

The target of the first test is T1, Tyrosinase (Agaricus bisporus) (UniProt O42713).
T1 sequence (whole entry): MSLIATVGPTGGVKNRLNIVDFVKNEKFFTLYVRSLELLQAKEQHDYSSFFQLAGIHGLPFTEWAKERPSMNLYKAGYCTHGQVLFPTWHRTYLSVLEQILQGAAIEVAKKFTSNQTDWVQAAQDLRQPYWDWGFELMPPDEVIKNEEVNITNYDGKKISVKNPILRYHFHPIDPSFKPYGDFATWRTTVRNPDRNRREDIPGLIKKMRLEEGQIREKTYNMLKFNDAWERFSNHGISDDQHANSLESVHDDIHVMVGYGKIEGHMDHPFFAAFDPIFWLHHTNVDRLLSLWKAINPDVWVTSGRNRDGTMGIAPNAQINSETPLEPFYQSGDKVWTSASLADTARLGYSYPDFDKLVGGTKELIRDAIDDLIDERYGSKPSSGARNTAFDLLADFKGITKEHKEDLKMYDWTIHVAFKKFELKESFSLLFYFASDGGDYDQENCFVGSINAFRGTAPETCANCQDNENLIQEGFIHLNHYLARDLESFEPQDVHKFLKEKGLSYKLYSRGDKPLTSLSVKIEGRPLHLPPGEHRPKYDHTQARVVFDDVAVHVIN
In words: Irreversible inhibition of mushroom tyrosinase assessed as oxidation of L-DOPA at 0.8 mmol/L […].
Conditions: not given
A digest of the protocol: (§1)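 Mushroom tyrosinase was run with L-DOPA as substrate. Enzyme concentration was varied at fixed inhibitor levels of 0, 0.5, 0.8 and 1.0 mmol/L. Rate (V) was plotted against enzyme concentration [E] for each inhibitor level to judge whether inhibition was reversible or irreversible.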
Turning to `CC(=O)OC[C@H]1O[C@@H](Oc2ccc(C=C3C(=O)NC(=O)NC3=O)cc2O)[C@H](OC(C)=O)[C@@H](OC(C)=O)[C@@H]1OC(C)=O`, the inhibition result was “Active”.

The next test addresses T1, Tyrosinase (Agaricus bisporus). Particulars: 0.5 mmol/L.
As to `CC(=O)OC[C@H]1O[C@@H](Oc2ccc(C=O)cc2O)[C@H](OC(C)=O)[C@@H](OC(C)=O)[C@@H]1OC(C)=O`, the inhibition result was “Active”.

The target in the next test is T2, Tyrosinase (Agaricus bisporus, UniProt O42713).
T2 sequence (O42713 whole entry): T1 sequence (whole entry)
Description: Inhibition of diphenolase activity of mushroom tyrosinase.
Conditions: not given
Regarding `CC(=O)OC[C@H]1O[C@@H](Oc2ccc(C=C3C(=O)NC(=O)NC3=O)cc2)[C@H](OC(C)=O)[C@@H](OC(C)=O)[C@@H]1OC(C)=O`, the IC50 (in general, the point on the concentration scale where inhibition reaches its midpoint) was 1270 µM.
`CC(=O)OC[C@H]1O[C@@H](Oc2ccc(C=C3C(=O)NC(=S)NC3=O)cc2)[C@H](OC(C)=O)[C@H](OC(C)=O)[C@@H]1OC(C)=O`: 340 µM corresponded to half-maximal inhibition (IC50).
On the same count and under the same terms, under `O=C1NC(=S)NC(=O)C1=Cc1ccc(O[C@@H]2O[C@H](CO)[C@@H](O)[C@@H](O)[C@H]2O)cc1` stands 1160 µM.
For `CC(=O)OC[C@H]1O[C@@H](Oc2ccc(C=C3C(=O)NC(=O)NC3=O)c(O)c2)[C@H](OC(C)=O)[C@@H](OC(C)=O)[C@@H]1OC(C)=O`, inhibition was half-maximal at 1730 µM (IC50).
Still for that read-out and setting: the result for `CC(=O)OC[C@H]1O[C@@H](Oc2ccccc2C=C2C(=O)NC(=S)NC2=O)[C@H](OC(C)=O)[C@@H](OC(C)=O)[C@@H]1OC(C)=O` reads 430 µM.
The same measure, in the same setting: the result for `CC(=O)OC[C@H]1O[C@@H](Oc2ccc(C=O)c(O)c2)[C@H](OC(C)=O)[C@@H](OC(C)=O)[C@@H]1OC(C)=O` reads above 3000 µM; that for `CC(=O)OC[C@H]1O[C@@H](Oc2ccc(C=C3C(=O)NC(=O)NC3=O)cc2)[C@H](OC(C)=O)[C@H](OC(C)=O)[C@@H]1OC(C)=O`, 1500 µM.
Still for that read-out and setting: the result for `CC(=O)OC[C@H]1O[C@@H](Oc2cccc(C=O)c2)[C@H](OC(C)=O)[C@@H](OC(C)=O)[C@@H]1OC(C)=O` reads above 3000 µM; that for `CC(=O)OC[C@H]1O[C@@H](Oc2cccc(C=C3C(=O)NC(=S)NC3=O)c2)[C@H](OC(C)=O)[C@@H](OC(C)=O)[C@@H]1OC(C)=O`, 870 µM; that for `CC(=O)OC[C@H]1O[C@@H](Oc2ccccc2C=C2C(=O)NC(=O)NC2=O)[C@H](OC(C)=O)[C@@H](OC(C)=O)[C@@H]1OC(C)=O`, above 3000 µM.
Take `CC(=O)OC[C@H]1O[C@@H](Oc2cccc(C=C3C(=O)NC(=O)NC3=O)c2)[C@H](OC(C)=O)[C@@H](OC(C)=O)[C@@H]1OC(C)=O`: the IC50 was above 3000 µM.
`CC(=O)OC[C@H]1O[C@@H](Oc2ccccc2C=O)[C@H](OC(C)=O)[C@@H](OC(C)=O)[C@@H]1OC(C)=O`: the IC50 was above 3000 µM.
Same read-out and setting: under `CC(=O)OC[C@H]1O[C@@H](Oc2ccc(C=C3C(=O)NC(=S)NC3=O)c(O)c2)[C@H](OC(C)=O)[C@@H](OC(C)=O)[C@@H]1OC(C)=O` stands 280 µM.
`O=C1NC(=O)C(=Cc2ccc(O[C@@H]3O[C@H](CO)[C@@H](O)[C@@H](O)[C@H]3O)cc2)C(=O)N1` registered an IC50 of 1630 µM. This IC50 lies about 5.8-fold higher than the previous one.
The same measure, in the same setting: under `CC(=O)OC[C@H]1O[C@@H](Oc2ccc(C=C3C(=O)NC(=S)NC3=O)cc2O)[C@H](OC(C)=O)[C@@H](OC(C)=O)[C@@H]1OC(C)=O` stands 50 µM; under `CC(=O)OC[C@H]1O[C@@H](Oc2ccc(C=O)cc2O)[C@H](OC(C)=O)[C@@H](OC(C)=O)[C@@H]1OC(C)=O`, 430 µM.
Compound `CC(=O)OC[C@H]1O[C@@H](Oc2ccc(C=O)cc2)[C@H](OC(C)=O)[C@H](OC(C)=O)[C@@H]1OC(C)=O` gave an IC50 of 780 µM.
`CC(=O)OC[C@H]1O[C@@H](Oc2ccc(C=C3C(=O)NC(=O)NC3=O)cc2O)[C@H](OC(C)=O)[C@@H](OC(C)=O)[C@@H]1OC(C)=O` returned a concentration for half-maximal inhibition (IC50) of 130 µM.
Same read-out and setting: the result for `CC(=O)OC[C@H]1O[C@@H](Oc2ccc(C=C3C(=O)NC(=S)NC3=O)cc2)[C@H](OC(C)=O)[C@@H](OC(C)=O)[C@@H]1OC(C)=O` reads 230 µM.

The target of another test is T1, Tyrosinase (Agaricus bisporus). Description: Irreversible inhibition of mushroom tyrosinase assessed as oxidation of L-DOPA at 1 mmol/L […].
Conditions: not given
A digest of the protocol:
as §1
For the compound `CC(=O)OC[C@H]1O[C@@H](Oc2ccc(C=C3C(=O)NC(=S)NC3=O)cc2O)[C@H](OC(C)=O)[C@@H](OC(C)=O)[C@@H]1OC(C)=O`, the inhibition result was “Active”.

(Values after ChEMBL document CHEMBL1153055, “Synthesis and evaluation of 5-benzylidene(thio)barbiturate-beta-D-glycosides as mushroom tyrosinase inhibitors” (Bioorg Med Chem Lett, 2009).)
